These results are taken from ChEMBL document CHEMBL4513216, “Probing the Open Global Health Chemical Diversity Library for Multistage-Active Starting Points for Next-Generation Antimalarials” (ACS Infect Dis, 2020).

SMILES strings stand for the structures.

The data set is described as follows: Toxicity liver stage against HepG2, at 10uM. It is filed as cell-based. Also on record: test concentration 10 uM, cell line HepG2-A16-CD81EGFP. The conditions noted are these: human, HepG2-A16-CD81EGFP cells; read-out: INHIBITION
A digest of the protocol: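 Uninfected HepG2-A16-CD81EGFP cells, 3 × 10^3 per well, 1536-well, plated on prespotted compound at 10 μM final, parasite-free screening media added to match infected plates; puromycin 10 μM positive, DMSO 0.5% negative; run in parallel with 48 h PbLuc assay at 37 °C, 5% CO2; viability by CellTiter-Glo luminescence, normalized to controls.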
In the case of `C=Cc1ccc(CSc2nc3c(c(=O)[nH]2)CN(CCC)CC3)cc1`, the cytotoxicity at 10 µM was -4.68%.
Then `Cc1cc(C)nc(C2CCN(C3CCCCC3)C2)n1` (configuration not stated), with 7.33%; and `CCC(=O)N1CCC(n2cc(C(C)(C)O)nn2)CC1`, with 3.92%; and `CN(C)C(=O)c1cccc(CCNS(=O)(=O)c2ccccc2)c1`, with -4.12%.
`OC1CCN(Cc2ccc(CNc3ccc(Cl)cn3)cc2)CC1`: the cytotoxicity at 10 µM was determined as 0.313%.
Then `CCn1cc(NC(=O)NCC(c2cccc(OC)c2)N(C)C)cn1` (configuration not stated), with -7.25%; and `CCN(Cc1nc2c(cnn2C)c(=O)[nH]1)c1cccc(C)c1`, with -7.09%; and `Cc1oncc1C(=O)N[C@@H]1CN(Cc2ccco2)C[C@@H]2CCCO[C@@H]21`, with -109%.
Then `CCCN(Cc1cccnc1)C1CC(C)(C)NC(C)(C)C1`, with -4.47%.
In the case of `CCN(C)C(=O)c1ncn2c(C3CCN(S(C)(=O)=O)CC3)ccnc12`, the cytotoxicity at 10 µM is -3.68%.
The result for `CCCOC1CCCN(C(=O)Cn2cccc(C(F)(F)F)c2=O)C1` (configuration not stated) reads -0.912%; that for `Cc1cc(CC(=O)N(CC2CN(C)CCO2)c2nccs2)no1` (configuration not stated), -7.49%; that for `COc1c(Cl)cc(C(=O)NCCNc2ncccn2)cc1Cl`, -9.32%.
Then `Cc1ccc(CC(=O)N2CCCC2Cn2nc(C)cc2C)cn1` (configuration not stated), with -9.24%; and `COCCN1Cc2ccccc2C2(CCN(S(C)(=O)=O)CC2)C1`, with 0.121%; and `CCCN1CCCC2(CCN(C(=O)CCCn3cncn3)C2)C1=O` (configuration not stated), with -1.84%.
The result for `COc1ccccc1OCCN1CCC(N2CCNC2=O)CC1` reads -3.19%; that for `CCN1CC2(CC1=O)CN(C(=O)c1ccsc1)CCN(C(=O)N(C)C)C2` (configuration not stated), 3.01%; that for `Cn1c(Cn2ccnc2)nnc1C1CCN(Cc2cccnc2N)CC1`, -8.37%.
Take `CCc1noc(C(C)N2CCN(Cc3noc(C)n3)CC2)n1` (configuration not stated): the cytotoxicity at 10 µM was -4.48%.
The result for `CC(C)CC1SCC(=O)Nc2c1cnn2-c1ccc(F)cc1` (configuration not stated) reads 6.82%; that for `CCn1ncnc1CN(C/C=C/c1ccccc1)CCOC`, 4.3%.
Then `COC(CNC(=O)CNC(=O)c1ccccc1)c1cccc(Cl)c1` (configuration not stated), with 5.61%; and `CCCc1cc(NCc2noc(COC)n2)n2nccc2n1`, with 6.48%; and `CC(NC(=O)c1cccc(CN2CCN(C)CC2)c1)c1ccccn1` (configuration not stated), with -13.5%.
The result for `Fc1cnc(N2CC[C@@H]3CN(Cc4ccncc4)CCO[C@@H]3C2)nc1` reads 5.38%; that for `CN1CCC(N(CCc2ccccc2)C(=O)c2ccc(CO)cc2)CC1`, 1.63%; that for `COc1ncccc1NC(=O)NC(C)(C)c1ncc(C)s1`, -9.44%.
With `COc1c(C2CCCN2C(=O)c2ccoc2)c(C)nn1C` (configuration not stated), the cytotoxicity at 10 µM is 4%.
Then `O=C(Nc1ncnc2c1CCC2)c1ccc2c(c1)OCO2`, with 4.42%; and `CC(C)NC(=O)c1ccc2c(c1)nc1n2CCN(c2ccccc2)C1`, with -3.99%; and `Cc1ccc(CN2CCOC3(COCCN(C(C)C)C3)C2)o1` (configuration not stated), with -107%.
The result for `O=C(COC1CCCCC1)N1CCN(C(=O)Cc2ccccn2)CC1` reads -1.3%; that for `COc1ccc(C(C)n2ccnc2-c2cc3n(n2)CCCNC3)cc1F` (configuration not stated), -3.06%; that for `COc1ccc(C(C)NC(=O)N2CCNC(=O)CC2)cc1F` (configuration not stated), 13.5%.
As to `O=C(Cc1cccs1)NCC1Cn2nnc(-c3ccoc3)c2CO1` (configuration not stated), the cytotoxicity at 10 µM was determined as 6.06%.
With `COc1ccc(C2CC(=O)Oc3cc(C)[nH]c(=O)c32)cc1O` (configuration not stated), the cytotoxicity at 10 µM is -4.47%.
The result for `CCc1cccc(OCCN(C)C(=O)c2ccccc2NCC(=O)O)c1` reads -2.69%; that for `Cc1cc(C(F)(F)F)nn1CCCNC(=O)C1CCCO1` (configuration not stated), -6.5%; that for `CCN1CCOC(CNCc2ccccn2)C1` (configuration not stated), -9.09%.
Then `O=C(CCCc1cn[nH]c1)N1C[C@@H](CN2CCCCCC2)[C@@H](CO)C1`, with 1.52%; and `O=C(c1ccc(Cn2ccccc2=O)o1)N1CCSCC1`, with -14.8%; and `COCCCNc1cc(C(=O)N2CCOCC2)ccc1C`, with 7.1%.
The result for `CCCn1cnnc1CN(C)C(=O)C1CCCN(C2CCN(C)CC2)C1` (configuration not stated) reads -6.58%; that for `CN(C)C(=O)CCc1cncc(C2CCCN2Cc2ccccn2)n1` (configuration not stated), -3.94%; that for `CCc1ccc2c(c1)C(CCNC(=O)Cc1ccc(F)cc1)C(=O)N2` (configuration not stated), -44.3%.
With `COc1ccc(NC(=O)C2CC(=O)n3cnnc3S2)cc1` (configuration not stated), the cytotoxicity at 10 µM was 1.64%.
Then `Fc1cccc(CN2CCC[C@H](Cn3nnc(-c4ccccn4)n3)C2)c1`, with 3.44%; and `CCNc1ncc(C(=O)NC2COC3(CCCC3)C2)cn1` (configuration not stated), with -4.53%; and `O=C(CC1CCc2ccccc21)N1CCC(C(=O)O)(n2ccnc2)CC1` (configuration not stated), with 10.7%.
The result for `Cc1ccc2c(c1)nc1n2[C@@H](CNC(=O)c2cccnc2)COC1` reads 5.29%; that for `O=C1NCC(C(=O)Nc2ncc(Cc3ccccc3)s2)N1` (configuration not stated), 5.92%; that for `CN1CCN(c2cccc(Cl)c2CNCCS(C)(=O)=O)CC1`, -0.641%.
Then `Cc1ccc(F)cc1CC(=O)N(CCN1CCOCC1)Cc1ccco1`, with -3.91%; and `CCc1nnsc1C(=O)N1CCCN(Cc2cnn(C)c2)CC1`, with -2.26%; and `CCN(CC1CCOC1)C(=O)c1ccccc1S(C)(=O)=O` (configuration not stated), with -0.945%.
For `CCN(Cc1nonc1C)C(=O)Cn1nc(C(F)(F)F)cc1C`, the cytotoxicity at 10 µM came out at 0.7%.
The result for `Cc1ccccc1CN1CCN(Cc2nccn2C)CC1` reads -10.1%; that for `CN(C)c1cccc(CNCc2ccc(N3CCOCC3)cc2)c1`, 11.3%; that for `CC1CCc2nc(O)c(C(=O)NCCc3cccs3)cc2C1` (configuration not stated), 0.106%.
The result for `NC(=O)c1nc2c(s1)CCN(C(=O)Nc1ccccc1)CC2` reads 12.5%; that for `Cn1nc(COCC2CC2)c2c1CCN(Cc1cccs1)C2`, -101%; that for `CN(C)c1cc(CNC(=O)Nc2nccs2)ccn1`, 2.3%.
Then `CN(CC(N)=O)S(=O)(=O)c1ccc(F)cc1F`, with 4.26%; and `Cc1ccc(-c2nc(CNC3CCc4ncnn4C3)co2)cc1` (configuration not stated), with -3.75%.
For `CSc1nc(N)c2c(n1)N=C1COC(=O)C1C2c1cccc(Cl)c1` (configuration not stated), the cytotoxicity at 10 µM amounted to 37.5%.
In the case of `CC(C)CCc1cc(C(=O)O)nc2[nH]c(=O)[nH]c(=O)c12`, the cytotoxicity at 10 µM was 4.31%.
Then `Cc1nn(C2CCCCC2)c2nc(C(C)(C)CN3CCOCC3)[nH]c12`, with -3.64%; and `COc1cc(C)c(C(C)NC(=O)c2cccnc2N(C)C)cc1OC` (configuration not stated), with 1.25%.
Turning to `CN(C)C1CCN(C(=O)c2n[nH]c3c2CCN(CC2CCC2)C3)CC1`, the cytotoxicity at 10 µM was determined as 3.48%.
Then `O=C1C[C@H]2[C@@H](CCN2C(=O)Cc2cccs2)N1Cc1ccncc1`, with 6.12%; and `Cc1cccc(O[C@H]2COCCN(C3CCC3)C2)n1`, with -4.81%; and `CS(=O)(=O)N1CC2(CCN(C3CCCCC3)C2)Cc2ccccc21` (configuration not stated), with 3.38%.
On to `OCC(O)CN1CCc2onc(-c3ccc(C(F)(F)F)cc3)c2C1` (configuration not stated), for which the cytotoxicity at 10 µM was -3.24%.
Then `CO[C@@H]1CCN(Cc2nccs2)C[C@@H]1Cc1ccccc1`, with -69.5%; and `Cc1cc(NCCCNS(C)(=O)=O)nc2ccccc12`, with -4.69%.
The result for `COCCN1C(=O)CO[C@H]2CN(Cc3cccc(OC)c3F)C[C@@H]21` reads -0.0572%; that for `Cc1ncccc1NC(=O)[C@H]1C[C@@H]2CCN(Cc3ccsc3)C[C@H]2O1`, -79.1%.
The result for `COc1ccc(NC2CCN(C3CC3)C2=O)cn1` (configuration not stated) reads -10%; that for `Cc1cc2n(n1)CC(CNCc1cc(C)on1)CN2` (configuration not stated), -7.93%; that for `CN1CCC(C(=O)N2CCC(=Cc3cccc(F)c3)CC2)CC1=O` (configuration not stated), -2.19%.
As to `CNc1nc(C2CCN(C(=O)CC3CCCC3)C2)nc2c1CN(C)CC2` (configuration not stated), the cytotoxicity at 10 µM was -40.4%.
Then `OC1(CNCCSCc2ccccc2)CCCNC1` (configuration not stated), with 1.84%; and `Cc1[nH]c2ccccc2c1-c1ccnc(N[C@@H](C)CO)n1`, with -6.52%; and `COCCC(=O)N1CCn2cc(CN3CCN(C)CC3)nc2C1`, with -3.13%.
The result for `Cc1cccc(C(=O)N2CC(Cc3nccc4ccn(C)c34)C2)n1` reads -40.5%; that for `CCO[C@H]1CC[C@H]2[C@H]1OCCN2CCOCc1ccccc1`, -111%.
Then `CNc1ccnc(NCC(=O)Nc2cc(C)ccc2OC)n1`, with -2.9%; and `O=c1c(NCCCO)c(N2CCN(c3ccccc3)CC2)c1=O`, with -3.66%; and `Cc1cnc(C(=O)N2Cc3ncn(C)c3C(COCC(C)C)C2)cn1` (configuration not stated), with -112%.
Take `CCOc1ccc(Cl)c(C(=O)N2CCN(c3ncccn3)CC2)n1`: the cytotoxicity at 10 µM is -1.9%.
Consider `Cc1noc(C)c1CN1C(=O)[C@@H]2CC[C@H]1CN(Cc1cccnc1N)C2`, for which the cytotoxicity at 10 µM came out at 19.7%.
The result for `CNS(=O)(=O)c1ccc(CNC(=O)c2cc(C)no2)cc1` reads 5.12%; that for `CCn1ccnc1CN1CCN(CCOc2ccc(C#N)cc2)CC1`, -3.75%.
For the compound `CN(CCN1CCOC1=O)CC(=O)Nc1ccc(Cl)c(Cl)c1`, the cytotoxicity at 10 µM is -52.4%.
The result for `CO[C@H]1C[C@@H](O)C12CCN(CCCOc1ccc(C(N)=O)cc1)CC2` reads -5.66%; that for `COC(=O)CNC(=O)CCc1cc(Br)cs1`, 0.624%.
